Experimental data from ChEMBL document CHEMBL1155309, “Synthesis of 3,6-disubstituted 7H-1,2,4-triazolo[3,4-b]-1,3,4-thiadiazines as novel analgesic/anti-inflammatory compounds” (Eur J Med Chem, 2009).

Assays:
[1] = tested on: Mus musculus; assay: Antiinflammatory activity in BALB/c mouse assessed as inhibition of carrageenan-induced paw edema at 100 mg/kg, po after 90 mins; type: functional; conditions: 1.5 h
Procedure, shortened: (§1)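 Oral dosing in 0.5% CMC/water suspension, vehicle for controls. 1 h later, carrageenan (0.5 mg/25 µl saline) injected subplantar into right hind paw, 25 µl saline into left. Right–left footpad thickness measured by dial callipers every 90 min for 6 h. % inhibition = [(n − n′)/n]×100 versus control. Groups of 3 (100 mg/kg screen) or 4–5 mice.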

[2] = tested on: Mus musculus; assay: Antiinflammatory activity in BALB/c mouse assessed as inhibition of carrageenan-induced paw edema at 100 mg/kg, po after 270 mins; type: functional; conditions: 4.5 h; procedure, shortened: as §1
[3] = tested on: Mus musculus; assay: Antiinflammatory activity in BALB/c mouse assessed as inhibition of carrageenan-induced paw edema at 200 mg/kg, po after 360 mins; type: functional; conditions: 6 h; procedure, shortened: as §1
[4] = tested on: Mus musculus; assay: Analgesic activity in BALB/c mouse assessed as decrease in acetic acid-induced writhing at 100 mg/kg, po administered 1 hr prior to acetic acid challenge by Koster's test; type: functional
Procedure, shortened: (§2)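 Test samples suspended in distilled water/0.5% CMC given orally; vehicle to controls. 1 h later, 3% (w/v) acetic acid i.p. (0.1 ml/10 g). Starting 5 min after injection, writhings counted for 10 min. Result expressed as % change from writhing controls. Groups of 4 mice (preliminary 100 mg/kg) or 4–5 mice (50/200 mg/kg). Two-tailed Student's t test.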

[5] = tested on: Mus musculus; assay: Analgesic activity in BALB/c mouse assessed as decrease in acetic acid-induced writhing at 50 mg/kg, po administered 1 hr prior to acetic acid challenge by Koster's test; type: functional; procedure, shortened: as §2
[6] = tested on: Mus musculus; assay: Analgesic activity in BALB/c mouse assessed as decrease in acetic acid-induced writhing at 200 mg/kg, po administered 1 hr prior to acetic acid challenge by Koster's test; type: functional; procedure, shortened: as §2
[7] = tested on: Mus musculus; assay: Gastrointestinal toxicity in BALB/c mouse assessed as acute ulcerogenic risk at 200 mg/kg, po; type: organism-based; set-up: dose 200 mg/kg, route oral; conditions: in vivo
Procedure, shortened: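 Mice, fasted overnight with free water, received 200 mg/kg orally as a suspension in distilled water with 0.5% carboxymethyl cellulose, in groups of 4–5. They were first used in the acetic acid writhing test. Eight hours after that test they were killed under deep ether anaesthesia, and their stomachs were removed and scored for ulcers. Acetylsalicylic acid 200 mg/kg was the reference.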

[8] = tested on: Mus musculus; assay: Antioxidant activity in BALB/c mouse assessed as TBARS level per gram of wet weight of tissue at 200 mg/kg, po; type: functional; set-up: unit: nmol/g
Procedure, shortened: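 Mice dosed orally at 200 mg/kg were killed under ether 8 h after the writhing test and stomachs removed. Tissue extract supernatant obtained by centrifugation (1000×g 10 min, then 2000×g 30 min, 4 °C). Heated with TBA in boiling water for 60 min, TCA added, absorbance read at 532 nm against blank tissue. Calibrated with 1,1,3,3-tetraethoxypropane; reported as nmol TBARS/g wet tissue.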

[9] = tested on: Mus musculus; assay: Acute toxicity in BALB/c mouse assessed as diarrhea and depression at 50 to 200 mg/kg, po after 72 hrs; type: organism-based; set-up: dose 50-200 mg/kg, route oral; conditions: in vivo
[10] = tested on: Mus musculus; assay: Antiinflammatory activity in BALB/c mouse assessed as inhibition of carrageenan-induced paw edema at 100 mg/kg, po after 180 mins; conditions: 3 h
[11] = tested on: Mus musculus; assay: Antiinflammatory activity in BALB/c mouse assessed as inhibition of carrageenan-induced paw edema at 200 mg/kg, po after 270 mins; conditions: 4.5 h
[12] = tested on: Mus musculus; assay: Antiinflammatory activity in BALB/c mouse assessed as inhibition of carrageenan-induced paw edema at 100 mg/kg, po after 180 mins; type: functional; conditions: 3 h; procedure, shortened: as §1
[13] = tested on: Mus musculus; assay: Antiinflammatory activity in BALB/c mouse assessed as inhibition of carrageenan-induced paw edema at 50 mg/kg, po after 90 mins; type: functional; conditions: 1.5 h; procedure, shortened: as §1
[14] = tested on: Mus musculus; assay: Antiinflammatory activity in BALB/c mouse assessed as inhibition of carrageenan-induced paw edema at 50 mg/kg, po after 360 mins; type: functional; conditions: 6 h; procedure, shortened: as §1
[15] = tested on: Mus musculus; assay: Antiinflammatory activity in BALB/c mouse assessed as inhibition of carrageenan-induced paw edema at 200 mg/kg, po after 270 mins; type: functional; conditions: 4.5 h; procedure, shortened: as §1

Compound	inhibition in vivo at 100 mg/kg [1]	inhibition in vivo at 100 mg/kg [2]	inhibition in vivo at 200 mg/kg [3]	inhibition in vivo at 100 mg/kg [4]	inhibition in vivo at 50 mg/kg [5]	inhibition in vivo at 200 mg/kg [6]	Activity [7]	Activity [8]	Activity [9]	inhibition in vivo at 100 mg/kg [10]	inhibition in vivo at 200 mg/kg [11]	inhibition in vivo at 100 mg/kg [12]	inhibition in vivo at 50 mg/kg [13]	inhibition in vivo at 50 mg/kg [14]	inhibition in vivo at 200 mg/kg [15]
COc1cc(Cc2nnc3n2N=C(c2ccccc2)CS3)cc(OC)c1OC	24%	23.6%	33.3%	53%	32.4%	58.4%	Non-toxic	92.2 nmol	Non-toxic	34.9%	32.2%	–	–	–	–
COc1ccc(Cc2n[nH]c(=S)n2N)cc1	–	–	33.3%	30.2%	23.4%	46.7%	Non-toxic	93 nmol	Non-toxic	–	32.2%	–	–	–	–
COc1cc(Cc2nnc3n2N=C(c2ccc(Cl)cc2)CS3)cc(OC)c1OC	–	–	25%	32.6%	13.5%	23.4%	–	101.1 nmol	Non-toxic	–	41%	–	–	–	–
COc1cc(Cc2n[nH]c(=S)n2N)cc(OC)c1OC	–	–	21.2%	85.8%	21.6%	61%	–	96.2 nmol	Non-toxic	–	–	30%	32.3%	24.9%	49.2%
COc1ccc(CCc2n[nH]c(=S)n2N)cc1	–	–	37.5%	56.6%	9.5%	56.1%	Non-toxic	105.9 nmol	Non-toxic	–	33.9%	–	–	–	–
COc1ccc(CCc2nnc3n2N=C(c2ccc(Cl)cc2)CS3)cc1	–	–	50%	71.5%	20.2%	62.4%	–	108.4 nmol	Non-toxic	29.4%	–	–	–	–	20.4%
COc1ccc(CCc2nnc3n2N=C(c2ccc(F)cc2)CS3)cc1	26%	–	27.1%	29.2%	25%	37%	–	103.5 nmol	Non-toxic	33.7%	34%	–	–	–	–
CC(=O)Oc1ccccc1C(=O)O [ASPIRIN]	–	–	–	–	–	54.4%	–	118.2 nmol	–	–	–	–	–	–	–
COc1ccc2c(c1)c(CC(=O)O)c(C)n2C(=O)c1ccc(Cl)cc1 [INDOMETHACIN]	41.9%	–	–	–	–	–	–	–	–	43.1%	–	–	–	–	–
